Laboratory results from ChEMBL document CHEMBL1150379, “Synthesis and antiproliferative activity of imidazole and imidazoline analogs for melanoma” (Bioorg Med Chem Lett, 2008).
pIC50: −log10 of the molar value.

Key:
A-375 = assay: Antiproliferative activity against human A375 cells after 48 hrs by SRB assay; assay type: functional, cell-based; details: A-375, 48 h
How it was run: (§1)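 Cells seeded in round-bottom 96-well plates and exposed to a wide range of concentrations for 48 h. Fixed with 10% trichloroacetic acid, washed five times with water, air-dried overnight, then stained with sulforhodamine B. Total protein read at 560 nm. IC50 is the concentration inhibiting growth by 50% relative to DMSO-treated controls, obtained by nonlinear regression.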

[1] = Antiproliferative activity against mouse B16-F1 cells after 48 hrs by SRB assay; assay type: functional, cell-based; details: B16-F1, 48 h; how it was run: as §1
[2] = Antiproliferative activity against fibroblast cells after 48 hrs by SRB assay; assay type: cell-based; how it was run: as §1

pIC50 (A-375)	Structure (SMILES)	pIC50 [1]	pIC50 [2]
5.15	CCCCCCCCCCCCCCNC(=O)[C@@H]1CNC(c2ccccc2)=N1	5.14	4.76
4.79	CCCCCCCCC/C=C/CCCCCCCNC(=O)c1c[nH]c(-c2ccccc2)n1	4.50	4.62
4.98	CCCCCCCCCCCCCCCCNC(=O)[C@@H]1CNC(c2ccccc2)=N1	5.24	4.22
3.72	CCCCCCCCCCCCCCCCNC(=O)[C@@H]1CSC(Cc2ccc(NC(C)=O)cc2)N1 (stereo partly specified)	3.77	< 4.00
4.86	CCCCCCCCCCCCCCCCNC(=O)[C@H]1CC[C@@H](c2ccccc2)N1	4.94	4.33
5.09	CCCCCCCCCCCCCCCCNC(=O)[C@@H]1CSC(Cc2ccccc2)N1 (stereo partly specified)	5.19	4.82
4.27	CCCCCCCCCCCCCCCCCCNC(=O)[C@@H]1CNC(c2ccccc2)=N1	4.30	3.95
5.08	CCCCCCCCC/C=C/CCCCCCCNC(=O)[C@@H]1CNC(c2ccccc2)=N1	4.92	4.61
4.99	CCCCCCCCC/C=C/CCCCCCCNC(=O)[C@@H]1CSC(Cc2ccccc2)N1 (stereo partly specified)	4.94	4.81
4.88	CCCCCCCCCCCCCCCCNC(=O)[C@@H]1CSC(C(C)c2ccccc2)N1 (stereo partly specified)	4.91	4.25
4.67	CCCCCCCCC/C=C/CCCCCCCNC(=O)[C@@H]1CSC(C(C)c2ccccc2)N1 (stereo partly specified)	4.78	3.63

Further lines, the molecule ahead of its results:

Structure (SMILES)	pIC50 (A-375)	pIC50 [1]	pIC50 [2]
CCCCCCCCCCCCCCCCCCNC(=O)c1c[nH]c(-c2ccccc2)n1	4.68	< 4.52	4.32
COc1cc(C2=N[C@H](C(=O)N(C)OC)CN2)cc(OC)c1OC	< 4.70	< 4.70	< 4.70
CCCCCCCCCCCCNC(=O)c1c[nH]c(-c2ccccc2)n1	< 4.52	4.52	
CCCCCCCCCCCCCCCCNC(=O)[C@@H]1CNC(c2cc(OC)c(OC)c(OC)c2)=N1	5.39	5.42	4.88
O=C(Nc1ccc(Br)cc1)c1c[nH]c(-c2ccccc2)n1	< 4.52	< 4.52	
CCCCCCCCCCCCCCCCNC(=O)[C@@H]1CNC(c2ccc(NC(C)=O)cc2)=N1	5.34	5.62	4.83
CCCCCCCCCCCCCCCCNC(=O)[C@@H]1CNC(Cc2cc(OC)c(OC)c(OC)c2)=N1	5.41	5.40	4.80
CC(=O)Nc1ccc(CC2N[C@H](C(=O)Nc3ccc4c(c3)Cc3ccccc3-4)CS2)cc1 (stereo partly specified)	5.21	5.40	4.82
O=C(Nc1ccc2c(c1)Cc1ccccc1-2)[C@@H]1CSC(Cc2ccccc2)N1 (stereo partly specified)	3.76	3.93	< 4.00
CCCCCCCCCCCCCCNC(=O)c1c[nH]c(-c2ccccc2)n1	4.73	4.42	4.37
CCCCCCCCCCCCCCCCNC(=O)c1c[nH]c(-c2ccccc2)n1	4.78	4.40	4.55
CCCCCCCCCCNC(=O)c1c[nH]c(-c2ccccc2)n1	< 4.52	< 4.52	
CN(C)/N=N/c1[nH]cnc1C(N)=O [DACARBAZINE]	< 4.00	< 4.00	
CNC(=O)c1cc(Oc2ccc(NC(=O)Nc3ccc(Cl)c(C(F)(F)F)c3)cc2)ccn1 [SORAFENIB]	5.27	5.31	4.82
